Test results as given in ChEMBL document CHEMBL3822362, “Effects of N-Substitutions on the Tetrahydroquinoline (THQ) Core of Mixed-Efficacy μ-Opioid Receptor (MOR)/δ-Opioid Receptor (DOR) Ligands” (J Med Chem, 2016).
Activity calls are given as the source filed them.

Tests used:
[1] = molecular target: T1, Kappa-type opioid receptor (Homo sapiens, UniProt P41145); test: Displacement of [3H]diprenorphine from human KOR expressed in CHO cell membranes after 1 hr by liquid scintillation counting
Procedure, shortened: (§1)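 Membranes (20 μg protein/tube) in 50 mM Tris-HCl pH 7.4 with 0.2 nM [3H]diprenorphine and varying peptidomimetic concentrations, 1 h at room temperature to equilibrium. GF/C filtration, five buffer washes, scintillation counting. Nonspecific binding with 10 μM naloxone.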

Mu-type opioid receptor [2] = molecular target: T2, Mu-type opioid receptor (Rattus norvegicus, UniProt P33535); test: Agonist activity at rat MOR transfected in rat C6 cell membranes after 1 hr by [35S]GTPgammaS assay; type: functional
T2 sequence (P33535 whole entry): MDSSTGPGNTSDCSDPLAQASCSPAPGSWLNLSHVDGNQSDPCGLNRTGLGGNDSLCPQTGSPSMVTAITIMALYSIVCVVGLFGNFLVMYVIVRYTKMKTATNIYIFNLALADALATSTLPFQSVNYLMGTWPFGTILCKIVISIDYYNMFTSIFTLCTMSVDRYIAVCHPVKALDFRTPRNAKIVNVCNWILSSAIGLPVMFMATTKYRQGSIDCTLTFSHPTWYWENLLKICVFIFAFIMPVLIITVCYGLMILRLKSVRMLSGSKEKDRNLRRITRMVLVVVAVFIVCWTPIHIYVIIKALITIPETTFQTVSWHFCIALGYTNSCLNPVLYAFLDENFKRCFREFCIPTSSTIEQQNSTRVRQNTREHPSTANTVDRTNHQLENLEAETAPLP
Procedure, shortened: (§2)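 Membranes (10–20 μg protein) from cells grown to confluence in DMEM/10% FBS, incubated 1 h at 25 °C in 50 mM Tris-HCl, 100 mM NaCl, 5 mM MgCl2, pH 7.4 with 0.1 nM [35S]GTPγS, 30 μM GDP and varying peptidomimetic concentrations. Filtered on GF/C, counted by scintillation. % stimulation relative to 10 μM DAMGO (MOR), DPDPE (DOR) or U69,593 (KOR).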

[3] = molecular target: T3, Delta-type opioid receptor (Rattus norvegicus, UniProt P33533); test: Agonist activity at rat DOR transfected in rat C6 cell membranes after 1 hr by [35S]GTPgammaS assay; type: functional; procedure, shortened: as §2
T3 sequence (P33533 whole entry): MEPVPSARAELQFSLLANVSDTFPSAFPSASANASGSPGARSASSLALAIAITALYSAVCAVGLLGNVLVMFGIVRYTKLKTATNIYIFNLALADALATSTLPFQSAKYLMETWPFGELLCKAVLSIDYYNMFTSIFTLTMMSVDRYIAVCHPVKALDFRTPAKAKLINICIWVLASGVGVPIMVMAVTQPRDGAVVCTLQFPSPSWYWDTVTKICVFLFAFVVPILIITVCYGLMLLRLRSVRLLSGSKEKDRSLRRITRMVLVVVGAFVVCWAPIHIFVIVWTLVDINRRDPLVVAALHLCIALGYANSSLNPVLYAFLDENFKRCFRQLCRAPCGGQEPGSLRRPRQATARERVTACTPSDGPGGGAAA

[4] = molecular target: T3, Delta-type opioid receptor; test: Displacement of [3H]diprenorphine from rat DOR transfected in rat C6 cell membranes after 1 hr by liquid scintillation counting; procedure, shortened: as §1
Mus musculus [5] = test: Antinociceptive activity in C57BL/6 mouse assessed as increase in latency time to tail flick at 1 to 10 mg/kg, ip measured at 30 min interval by warm water tail withdrawal assay; type: functional, organism-based
Procedure, shortened: (§3)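 Adult male C57BL/6 mice, 20–30 g, 8–16 weeks. Saline ip, baseline read 30 min later. Then three increasing ip doses every 30 min, in water or 1:1:8 ethanol:Alkumuls:water, giving cumulative 1, 3.2 and 10 mg/kg. Tail tip (2–3 cm) put in 50 °C water 30 min after each injection; latency to withdraw or flick read, 20 s cutoff; n = 3.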

[6] = molecular target: T1, Kappa-type opioid receptor; test: Agonist activity at human KOR expressed in CHO cell membranes after 1 hr by [35S]GTPgammaS assay; type: functional; procedure, shortened: as §2
[7] = molecular target: T1, Kappa-type opioid receptor; test: Agonist activity at human KOR expressed in CHO cell membranes at 10 uM after 1 hr by [35S]GTPgammaS assay relative to U69,593; type: functional; procedure, shortened: as §2
[8] = molecular target: Mu-type opioid receptor (Rattus norvegicus) (UniProt P33535); test: Agonist activity at rat MOR transfected in rat C6 cell membranes at 10 uM after 1 hr by [35S]GTPgammaS assay relative to DAMGO; type: functional; procedure, shortened: as §2
Chain of Mu-type opioid receptor (Rattus norvegicus) (P33535 whole entry): as the sequence (P33535 whole entry) above

[9] = molecular target: Delta-type opioid receptor (Rattus norvegicus) (UniProt P33533); test: Agonist activity at rat DOR transfected in rat C6 cell membranes at 10 uM after 1 hr by [35S]GTPgammaS assay relative to DPDPE; type: functional; procedure, shortened: as §2
Chain of Delta-type opioid receptor (Rattus norvegicus) (P33533 whole entry): as the sequence (P33533 whole entry) above

Mu-type opioid receptor [10] = molecular target: T2, Mu-type opioid receptor; test: Displacement of [3H]diprenorphine from rat MOR transfected in rat C6 cell membranes after 1 hr by liquid scintillation counting; procedure, shortened: as §1
Mus musculus [11] = test: Antinociceptive activity in C57BL/6 mouse assessed as latency time to tail flick at 10 mg/kg, ip measured at 30 min interval by warm water tail withdrawal assay; type: functional; procedure, shortened: as §3
Mus musculus [12] = test: Antinociceptive activity in C57BL/6 mouse assessed as time duration of action at 10 mg/kg, ip by warm water tail withdrawal assay; type: functional
Procedure, shortened: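 Male C57BL/6 mice given a single 10 mg/kg ip dose. Tail-withdrawal latency in 50 °C water (2–3 cm tail tip, 20 s cutoff) read at varying times after dosing to follow duration of antinociception; n = 3.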

Mus musculus [13] = test: Antinociceptive activity in C57BL/6 mouse assessed as increase in latency time to tail flick at 1 to 3.2 mg/kg, ip measured at 30 min interval by warm water tail withdrawal assay; type: functional, organism-based; procedure, shortened: as §3

T1 sequence (P41145 whole entry): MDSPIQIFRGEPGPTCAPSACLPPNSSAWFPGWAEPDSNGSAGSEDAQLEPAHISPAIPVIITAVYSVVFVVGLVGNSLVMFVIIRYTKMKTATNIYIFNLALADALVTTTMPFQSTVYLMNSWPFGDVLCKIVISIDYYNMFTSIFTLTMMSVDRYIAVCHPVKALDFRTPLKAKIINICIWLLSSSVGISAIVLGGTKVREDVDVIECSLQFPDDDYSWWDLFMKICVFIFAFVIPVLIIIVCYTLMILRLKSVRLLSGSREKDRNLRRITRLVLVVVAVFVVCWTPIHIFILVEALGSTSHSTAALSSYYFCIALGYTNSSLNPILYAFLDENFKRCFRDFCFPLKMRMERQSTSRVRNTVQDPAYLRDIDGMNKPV

| SMILES | Ki [1] | EC50 (Mu-type opioid receptor [2]) | EC50 ([3]; read-out: EC50) | Ki [4] | Activity (Mus musculus [5]) | EC50 ([6]; read-out: EC50) | Emax [7] | Emax [8] | Emax [9] | Ki (Mu-type opioid receptor [10]) | EC50 ([6]; cho) | EC50 ([3]; c6) | Time (Mus musculus [11]) | Time (Mus musculus [12]) | Activity (Mus musculus [13]) |
| --- | --- | --- | --- | --- | --- | --- | --- | --- | --- | --- | --- | --- | --- | --- | --- |
| Cc1cc(O)cc(C)c1C[C@H](N)C(=O)N[C@@H]1CCN(C(=O)C(C)C)c2ccc(Cc3ccccc3)cc21 | 76 nM | 9.6 nM | 25 nM | 0.53 nM | inactive | > 1300 nM | 41% | 95% | 52% | 0.38 nM |  |  |  |  |  |
| Cc1cc(O)cc(C)c1C[C@H](N)C(=O)N[C@@H]1CCN(CC(N)=O)c2ccc(Cc3ccccc3)cc21 | 4.3 nM | 1.5 nM | 270 nM | 2 nM | inactive | 380 nM | 49% | 99% | 34% | 0.23 nM |  |  |  |  |  |
| CCOC(=O)CN1CC[C@@H](NC(=O)[C@@H](N)Cc2c(C)cc(O)cc2C)c2cc(Cc3ccccc3)ccc21 | 15 nM | 5.1 nM | 15 nM | 0.58 nM |  | > 1300 nM | 24% | 79% | 34% | 0.37 nM |  |  |  |  |  |
| Cc1cc(O)cc(C)c1C[C@H](N)C(=O)N[C@@H]1CCN(C(=O)C2CCC2)c2ccc(Cc3ccccc3)cc21 | 56 nM | 2.1 nM | 5.1 nM | 0.15 nM | inactive |  | inactive | 94% | 58% | 0.23 nM | Not Active |  |  |  |  |
| Cc1cc(O)cc(C)c1C[C@H](N)C(=O)N[C@@H]1CCN(C(=O)c2ccccc2)c2ccc(Cc3ccccc3)cc21 | 39 nM | 2.6 nM |  | 0.24 nM | inactive | 430 nM | 16% | 74% |  | 0.08 nM |  | Not Active |  |  |  |
| CC(=O)N1CC[C@@H](NC(=O)[C@@H](N)Cc2c(C)cc(O)cc2C)c2cc(Cc3ccccc3)ccc21 |  |  |  |  | inactive |  |  |  |  |  |  |  |  |  |  |
| CCC(=O)N1CC[C@@H](NC(=O)[C@@H](N)Cc2c(C)cc(O)cc2C)c2cc(Cc3ccccc3)ccc21 | 40 nM | 3.9 nM | 32 nM | 1.1 nM |  | 880 nM | 32% | 96% | 58% | 0.12 nM |  |  |  |  |  |
| Cc1cc(O)cc(C)c1C[C@H](N)C(=O)N[C@@H]1CCN(C(=O)C2CC2)c2ccc(Cc3ccccc3)cc21 | 25 nM | 1.8 nM | 10 nM | 0.35 nM |  | 1000 nM | 32% | 88% | 69% | 0.1 nM |  |  | 11 s |  |  |
| CCCC(=O)N1CC[C@@H](NC(=O)[C@@H](N)Cc2c(C)cc(O)cc2C)c2cc(Cc3ccccc3)ccc21 | 50 nM | 3.5 nM | 8.1 nM | 1 nM |  | > 1200 nM | 22% | 53% | 44% | 0.1 nM |  |  |  |  |  |
| Cc1cc(O)cc(C)c1C[C@H](N)C(=O)N[C@@H]1CCN(CC(=O)O)c2ccc(Cc3ccccc3)cc21 | 280 nM | 78 nM |  | 67 nM |  |  | inactive | 87% | inactive | 4.4 nM | Not Active | Not Active |  |  |  |
| CCC(=O)N1CC[C@@H](NC(=O)[C@@H](N)Cc2c(C)cc(O)cc2C)c2cc(Cc3ccc4ccccc4c3)ccc21 | 58 nM | 13 nM |  | 0.21 nM | inactive | > 1400 nM | 15% | 75% |  | 0.28 nM |  | Not Active |  |  |  |
| COC(=O)N1CC[C@@H](NC(=O)[C@@H](N)Cc2c(C)cc(O)cc2C)c2cc(Cc3ccc4ccccc4c3)ccc21 | 190 nM | 0.39 nM |  | 1 nM | inactive |  |  | 110% |  | 0.32 nM | Not Active | Not Active |  |  |  |
| COC(=O)N1CC[C@@H](NC(=O)[C@@H](N)Cc2c(C)cc(O)cc2C)c2cc(Cc3ccccc3)ccc21 | 29 nM | 0.78 nM | 14 nM | 0.51 nM |  | 250 nM | 28% | 95% | 40% | 0.19 nM |  |  | 20 s | 1 h |  |
| COCC(=O)N1CC[C@@H](NC(=O)[C@@H](N)Cc2c(C)cc(O)cc2C)c2cc(Cc3ccccc3)ccc21 | 34 nM | 3 nM | 67 nM | 2.1 nM | inactive | > 1700 nM | 38% | 91% | 47% | 0.15 nM |  |  |  |  |  |
| Cc1cc(O)cc(C)c1C[C@H](N)C(=O)N[C@@H]1CCNc2ccc(Cc3ccccc3)cc21 |  |  |  |  |  |  |  |  |  |  |  |  |  | 1 h | inactive |
| CCCC(=O)N1CC[C@@H](NC(=O)[C@@H](N)Cc2c(C)cc(O)cc2C)c2cc(Cc3ccc4ccccc4c3)ccc21 | 64 nM | 0.9 nM |  | 0.8 nM | inactive |  | inactive | 92% | inactive | 0.14 nM | Not Active | Not Active |  |  |  |
